# Bioassay records (PubChem)
# An excerpt weighted towards active compounds, which were near 3.5% of everything screened.
# MrgX1 antagonist = blocks BAM8-22 activation of human MrgX1 receptor. Q96LB2. B-score at 10 µM. MRGX1-HEK293 calcium flux, Fluo-4, BAM8-22 antagonism; active compounds read low. 1.3% of 310,000 active;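 active means calcium-response B-score plate-corrected more than 3 library SD below zero, starting fluorescence within 5 deviations, no agonist response on first addition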;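 further: peak minus trough fluorescence over baseline after final BAM8-22 challenge near maximal dose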
# MrgX1 PAM = human MrgX1 positive allosteric modulation, primary screen; Q96LB2; MrgX1-HEK293, Fluo-4 calcium flux, FDSS; active compounds read high; B-score at 10 µM; 0.63% of 310,000 active;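 active means plate-corrected calcium response at least 3 library SD above typical, normal starting fluorescence, not activating the receptor alone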;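 further: compound read alongside a low EC10 to EC30 dose of BAM8-22 agonist; peak minus trough fluorescence over baseline measured at the second addition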
# RGS4 pot = potentiators or activators of RGS4; HEK293 M3R/inducible RGS4, carbachol calcium flux Fluo4; active compounds read low; B-score at 10 µM; 0.92% of 310,000 active;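 active means B-score of the integrated calcium signal more than 4 SD below the library mean, with starting fluorescence not abnormally high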;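 further: negative B-score means reduced calcium response which marks RGS4 activation or potentiation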
#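 Assay system: Inducible-RGS4 HEK293 cells carrying M3 receptor | Schedule: Compound preincubation 20 min at room temperature before agonist | Signal: Kinetic calcium fluorescence imaging with Fluo4-AM dye, 2 µM | Read-out basis: B score from integrated fluorescence ratio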
# MrgX1 ag = agonists of human MrgX1 receptor. Q96LB2. MrgX1-HEK293 cells, Fluo-4 calcium fluorescence, agonist mode; active compounds read high. B-score at 10 µM. 0.44% of 310,000 active. AID 588627;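 active means calcium response B-score plate-corrected fluorescence ratio at least 3 library SD, with starting fluorescence B-score inside 5 SD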
#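 Material: MrgX1-expressing HEK293 cells / Dosing: compound as first of three additions / Incubation: overnight seeding, then 1 h dark dye loading / Signal: Fluo-4 NW calcium fluorescence / Evaluation: B-scored fluorescence response ratio / Benchmarks: positive and negative control wells on each plate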
# RGS4 block = inhibitors of human RGS4. P49798. 0.45% of 310,000 active. HEK293 M3R/RGS4 inducible, Fluo-4 calcium flux; active compounds read high; triggered by carbachol at its EC20. B-score at 10 µM;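 active means B-score, a plate-corrected calcium signal, over three deviations above library mean, with baseline fluorescence within five deviations of library mean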;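 further: RGS4 expression induced by doxycycline in cells with stable M3 receptor; B-score is computed from the integrated fluorescence ratio over baseline after carbachol; higher B-score means a larger calcium signal and so more RGS4 inhibition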
# Target sequence (P49798 whole entry, looked up): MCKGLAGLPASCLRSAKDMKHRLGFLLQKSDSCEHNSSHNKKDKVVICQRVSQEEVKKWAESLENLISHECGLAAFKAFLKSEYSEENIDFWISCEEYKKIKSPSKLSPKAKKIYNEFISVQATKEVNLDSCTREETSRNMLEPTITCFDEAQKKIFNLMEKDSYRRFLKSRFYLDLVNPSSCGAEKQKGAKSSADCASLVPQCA
# MrgX1 PAM conf = human MrgX1 positive allosteric modulation, re-confirmation; shares compounds with MrgX1 PAM; MrgX1-HEK293, Fluo-4 calcium fluorescence, FDSS; activation (ratio percentage), % at 10 µM; 13% of 1,200 active; AID 602413;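 active means ratio at least 3 SD above the weak peptide control, stable starting fluorescence, no direct agonism earlier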;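 further: compound followed by low BAM8-22 agonist challenge near EC20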
# HEK293 Ca flux = MrgX1 antagonist counter-screen hit in parental HEK293 cells | shares compounds with MrgX1 antagonist | AID 624111 | Fluo-4 calcium fluorescence, FDSS | fluorescence ratio F(max-min)/F0 at 10 µM | 2% of 4,000 active;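 active means duplicate-averaged calcium fluorescence ratio at least three times the standard deviation of buffer wells, a nonspecific response in parental cells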
# HEK293 Ca counter = activity in parental HEK293 cells without MrgX1 | parental HEK293 calcium flux, Fluo-4 fluorescence ratio; active compounds read high | fluorescence ratio F(max-min)/F0 at 10 µM | shares compounds with MrgX1 antagonist | AID 624114 | 0.4% of 4,000 active;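 active means calcium fluorescence ratio, averaged over duplicates, at least 3 SD of the buffer-well ratio, meaning a nonspecific response in receptor-free cells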;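 further: untransfected parental HEK293 lacking MrgX1 used as counterscreen for MrgX1 allosteric activators; fluorescence change taken during the second addition on a kinetic imager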
# HEK293 Ca cntr2 = counter-screen for MrgX1 activators: effect in parental HEK293 cells. Fluo-4 calcium fluorescence (FDSS); active compounds read high. fluorescence ratio F(max-min)/F0 at 10 µM. 8.7% of 4,000 active. shares compounds with MrgX1 antagonist;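 active means calcium fluorescence ratio at least three times the spread of buffer wells, meaning a non-specific response in parental cells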
# * = called active by the depositor; i = inactive; . = not tested or not shown.
SMILES,MrgX1 antagonist,MrgX1 PAM,RGS4 pot,MrgX1 ag,RGS4 block,MrgX1 PAM conf,HEK293 Ca flux,HEK293 Ca counter,HEK293 Ca cntr2
COc1ccc(C(=O)CCN2CCN(c3ccccc3F)CC2)cc1,i,20*,i,i,i,i,i,i,i
CCC1Nc2ncnc(N3CCCCC3)c2N(Cc2ccccc2)C1=O (centres undefined),i,7.5*,i,i,i,i,i,i,i
O=C(N/N=C/c1ccoc1)c1ccccc1F,i,i,i,i,i,.,.,.,.
Nc1nc(Nc2ccccc2Br)nc(C(F)(F)F)n1,i,9.1*,i,i,i,i,i,i,i
NC1=NC[C@H](CC2CCCCC2)N1CCc1cc(C(F)(F)F)cc(C(F)(F)F)c1,i,i,i,i,i,.,.,.,.
CCOC(=O)C1(CCc2ccccc2)CCN(Cc2ccc(C(=O)OC)cc2)CC1,i,i,i,i,i,.,.,.,.
O=C(COc1ccc(Cl)cc1Cl)NCCCCc1ccccc1,i,i,i,i,i,.,.,.,.
Cc1cc(C)c(S(=O)(=O)NCC(=O)NCc2ccco2)c(C)c1,i,i,i,i,i,.,.,.,.
CCOC(=O)c1c(C)nc2ccccc2c1-c1ccccc1,i,7.6*,i,i,i,i,i,i,i
COc1cc([N+](=O)[O-])cc(/C=N/NC(=O)c2cc(C)nc3ccccc23)c1O,i,i,i,i,i,.,.,.,.
CC(O)CNc1nc2ccccc2n1CC(=O)NC12CC3CC(CC(C3)C1)C2 (centres undefined),i,7.4*,i,i,i,i,i,i,i
O=C(c1cc(COc2ccc(F)cc2Cl)on1)N1CCC(c2ccncc2)CC1,i,i,i,i,i,.,.,.,.
CCC1(Cc2ccccc2)NC(=O)c2ccccc2O1 (centres undefined),i,12*,i,i,i,i,i,i,i
CC1CCN(CCCCOc2ccccc2Br)CC1,i,i,i,i,i,.,.,.,.
Cc1sc2nc(CN3CCCCC3)nc(Cl)c2c1C,i,i,i,i,i,.,.,.,.
CCN(c1ccc(NC(=O)CCc2nc3sc4c(c3c(=O)[nH]2)CCCC4)cc1)C(C)C,i,i,i,i,i,.,.,.,.
CN(C)CCNC(=O)c1c(CSc2ccccc2)noc1C(=O)NCc1ccccc1,i,i,i,i,i,.,.,.,.
Cc1ccc(Nc2ncnc3sccc23)c(C)c1,i,8*,i,i,i,i,i,i,i
C/C(=C\C(=O)c1ccccc1)NCc1ccc(F)cc1,i,7.4*,i,i,i,i,i,i,i
COc1ccc(C(=O)CCN2CCN(c3ccc(OC)cc3)CC2)cc1,i,i,i,i,i,.,.,.,.
Cc1ccc(NC(=S)NCC2CCN(C(C)c3ccccc3)C2)cc1 (centres undefined),i,22*,i,i,i,i,i,i,i
CCOC(=O)Cc1csc(NC(=S)NC(=O)c2ccc(Cl)cc2)n1,i,7*,i,i,i,i,i,i,i
COc1ccc(NC(C)(C)c2nnnn2-c2c(C)cccc2C)cc1,i,6.6*,i,i,i,i,i,i,i
